Assay results: the array DNA melting data of Ke et al. (doi:10.1101/2024.01.08.574731)

Tests used:
[1] = melting temperature; fluorescence melt of hairpins on a sequencing array, two-state fit, raised by 9.35 °C to match UV melts; conditions: sodium 0.088 M
How it was run: (§1)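 To match UV melts, fitted temperatures were raised by 9.35 °C. These fits were bootstrapped two-state models that gave melting temperature and folding enthalpy, combined by inverse variance over four replicates. The input was normalised Cy3 fluorescence of library hairpins with annealed Cy3 and quencher oligos on a sequenced MiSeq flow cell, imaged in 50 mM Na-HEPES pH 8.0, 25 mM NaCl in 2.5 °C steps up to 60 °C.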

[2] = folding enthalpy; higher = less favourable; fluorescence melt of hairpins on a sequencing array, two-state fit; conditions: sodium 0.088 M
How it was run: as §1

Row | Sequence | Tm [1] | folding enthalpy [2]
1 | GATCAATTCATTGATC ((((((....)))))) | 53.1 °C | -50.7 kcal/mol
2 | GTGACGCGAAAGCGCCAC (((.(((....))).))) | 68 °C | -33.9 kcal/mol
3 | GCGGTTCGAAAGAATCGC (((.(((....))).))) | 66.4 °C | -43.4 kcal/mol
4 | GTCACGGGAAACCGTGAC (((((((....))))))) | 68.9 °C | -35.5 kcal/mol
5 | GACCAGGGAAACCCAGTC (((..((....))..))) | 29.1 °C | -18.4 kcal/mol
6 | GATCTATAGTAGATC ((((((...)))))) | 38.6 °C | -22.4 kcal/mol
7 | GATCCACGGTTGGATC ((((((....)))))) | 48.9 °C | -37.7 kcal/mol
8 | GCGAATGAAAATTCGC ((((((....)))))) | 65 °C | -36.3 kcal/mol
9 | GCACTGCGAAAGCCGAGC ((.(.((....)).).)) | 38.8 °C | -20.2 kcal/mol
10 | GAGACGGGAAACCATCTC ((((.((....)).)))) | 36.8 °C | -24.5 kcal/mol
11 | GAAATGCGAAAGCACTTC (((.(((....))).))) | 40.7 °C | -17.1 kcal/mol
12 | GCCCCATCGAAAGATGGC (((..(((....)))))) | 37.9 °C | -7.75 kcal/mol
13 | GGTGTGGGAAACCACATC (.(((((....))))).) | 51.2 °C | -21.1 kcal/mol
14 | GAGTCGGGAAACCGATTC ((.((((....)))).)) | 47.7 °C | -25 kcal/mol
15 | GCACTGGGAAACCAGCGC ((.((((....)))).)) | 51.9 °C | -40.7 kcal/mol
16 | CGCGGAAAAACAACAACAACCGCG ((....................)) | 37.3 °C | -29.6 kcal/mol
17 | GCATTAGGAAACTAGTGC (((.(((....))).))) | 40.9 °C | -28.6 kcal/mol
18 | GACTCCGAAAGGAGAGTC ((((((....)))..))) | 43 °C | -12.9 kcal/mol
19 | GATCTCGGGAGAGATC ((((((....)))))) | 63.2 °C | -41.6 kcal/mol
20 | GGCTGCGAAAGCAAGGCC ((((((....)))..))) | 55.8 °C | -18.5 kcal/mol
21 | GTAGATGAAAATCTAC ((((((....)))))) | 48.6 °C | -29.2 kcal/mol
22 | GATCCCTTCGGGATC ((((((...)))))) | 65.3 °C | -41.1 kcal/mol
23 | GAGCGCGAAAGCGTCTC ((((((....))).))) | 61.5 °C | -21.2 kcal/mol

Row | Sequence | Tm [1] | folding enthalpy [2]
24 | GATCTCCATAGAGATC ((((((....)))))) | 56.8 °C | -33.4 kcal/mol
25 | GCTCTAGGAAACTAGGGC ((.((((....)))).)) | 47.1 °C | -32.7 kcal/mol
26 | GGTACGCGAAAGCGAACC (((.(((....))).))) | 58 °C | -24.8 kcal/mol
27 | GTTTGCCGAAAGGCGAAC (((.(((....))).))) | 61.9 °C | -28.3 kcal/mol
28 | GTTTCTGGAAACAGGAAC (((.(((....))).))) | 43.6 °C | -30.4 kcal/mol
29 | GTGCTCGAAAGAGACCAC ((((((....)))..))) | 34.4 °C | -14.6 kcal/mol
30 | GATCCTGGATAGGATC ((((((....)))))) | 57.5 °C | -39 kcal/mol
31 | GCTGGGCGAAAGCTCTGC ((.(.((....)).).)) | 53.1 °C | -22.3 kcal/mol
32 | GAGGGAGCGAAAGCTCTC (((..(((....)))))) | 42.8 °C | -9.38 kcal/mol
33 | GATCTTATGTAAGATC ((((((....)))))) | 45.2 °C | -36.6 kcal/mol
34 | GATCGTATTCACGATC ((((((....)))))) | 55.1 °C | -34.7 kcal/mol
35 | GACGTGGGAAACCGTGTC (((..((....))..))) | 36.6 °C | -16.8 kcal/mol
36 | GGCCCCGAAAGGGGTGCC ((((((....)))..))) | 59.1 °C | -12.1 kcal/mol
37 | GCTGGGGGAAACCCCAAC (.(((((....))))).) | 38.5 °C | -13.2 kcal/mol
38 | GATCCCAGAAGGGATC ((((((....)))))) | 60.4 °C | -34.7 kcal/mol
39 | GTGCGGCGAAAGCCACAC (((.(((....))).))) | 62.1 °C | -29.2 kcal/mol
40 | GCGGGCCGCCGC ((((....)))) | 61.5 °C | -15.5 kcal/mol
41 | GCGGATACGAAAGTACGC (((..(((....)))))) | 49.4 °C | -27 kcal/mol
42 | GGTTCCCGAAAGGGCACC (((.(((....))).))) | 51.6 °C | -26.2 kcal/mol
43 | GATCAATGGTTTGATC ((((((....)))))) | 44.7 °C | -31.9 kcal/mol
44 | GTCTTACGAAAGTACGAC (((.(((....))).))) | 43.8 °C | -34.5 kcal/mol
45 | GATCCTACTAGGATC ((((((...)))))) | 53.6 °C | -36.2 kcal/mol
46 | GTCAGTGGAAACGTTGAC ((((..(....)..)))) | 34.9 °C | -21.1 kcal/mol

Row | Sequence | Tm [1] | folding enthalpy [2]
47 | GCCACGCGAAAGCATCGC ((.(.((....)).).)) | 24 °C | -7.48 kcal/mol
48 | GTGACCGAAAGGTTCCAC ((((((....)))..))) | 33.2 °C | -9.64 kcal/mol
49 | GCCCCGCGAAAGCCGTGC ((.(.((....)).).)) | 27.7 °C | -15.5 kcal/mol
50 | GGCGTGGGAAACCGTGCC (((..((....))..))) | 49.1 °C | -32.1 kcal/mol
51 | GGTCCCGAAAGGGGCACC ((((((....)))..))) | 50.7 °C | -11.3 kcal/mol
52 | GATCTGGTCACAGATC ((((((....)))))) | 62.1 °C | -40.3 kcal/mol
53 | GGAGGTGGAAACACCTCC (((((((....))))))) | 68.6 °C | -40.8 kcal/mol
54 | GTCGAGGAAACTCGAC ((((((....)))))) | 63.3 °C | -45.2 kcal/mol
55 | GATCTCGCGGGAGATC ((((((....)))))) | 52.4 °C | -33.1 kcal/mol
56 | GTAGTTCGAAAGAAATAC (((.(((....))).))) | 42.2 °C | -29.2 kcal/mol
57 | GTTCTGTCGAAAGACAAC (((..(((....)))))) | 23.8 °C | -9.57 kcal/mol
58 | GATCAGGGCCTGATC ((((((...)))))) | 53 °C | -68.2 kcal/mol
59 | GGCCTAGGAAACTAGACC ((.((((....)))).)) | 40.6 °C | -28.6 kcal/mol
60 | GTGACACGAAAGTGCAC (((.(((....)))))) | 53.2 °C | -17.3 kcal/mol
61 | GATCTCAGAAGAGATC ((((((....)))))) | 50.6 °C | -33.5 kcal/mol
62 | GCTAGGCCGAAAGGCAGC (((..(((....)))))) | 47.8 °C | -15.1 kcal/mol
63 | AAGCGGAAACGCTT (((((....))))) | 57.3 °C | -17.5 kcal/mol
64 | GGGGAACGAAAGTTGCCC (((.(((....))).))) | 64 °C | -39.1 kcal/mol
65 | GTACCCGAAAGGGGATAC ((((((....)))..))) | 41.9 °C | -11.9 kcal/mol
66 | GCGGTTTTCCGC ((((....)))) | 58.4 °C | -30.3 kcal/mol
67 | GATTCGCGAAAGCGGATC (((.(((....))).))) | 60.5 °C | -27.7 kcal/mol
68 | GTCAAGGAAACTTGAC ((((((....)))))) | 53.5 °C | -29.6 kcal/mol
69 | GTCTTGGCGAAAGCCGAC (((..(((....)))))) | 37.5 °C | -9.96 kcal/mol

Row | Sequence | Tm [1] | folding enthalpy [2]
70 | GGGTTCGAAAGAAAGCCC ((((((....)))..))) | 36 °C | -16 kcal/mol
71 | GATCAAGGAATTGATC ((((((....)))))) | 47.6 °C | -31.8 kcal/mol
72 | GCCTTTCGAAAGAACGGC (((.(((....))).))) | 48.8 °C | -39.5 kcal/mol
73 | GTAAGTGGAAACACCTAC (((.(((....))).))) | 29.2 °C | -16.8 kcal/mol
74 | GTCTATGCGAAAGCAGAC (((..(((....)))))) | 42.1 °C | -16.9 kcal/mol
75 | GTCGTACGAAAGTAAGAC (((.(((....))).))) | 52.1 °C | -33.2 kcal/mol
76 | GTGGTTCCGAAAGGACAC (((..(((....)))))) | 40 °C | -17.3 kcal/mol
77 | GTGTACGAAAGTATGCAC ((((((....)))..))) | 35.6 °C | -17.7 kcal/mol
78 | CGCACCGGAAACGGCGCG (((.(((....))).))) | 60.9 °C | -52.1 kcal/mol
79 | GCAGCCGAAAGGCTCTGC ((((((....)))..))) | 46.3 °C | -12.2 kcal/mol
80 | GCCATCGAAAGATAAGGC ((((((....)))..))) | 44.8 °C | -23.5 kcal/mol
81 | GCTTGAGAAATCAAGC ((((((....)))))) | 55.8 °C | -35.3 kcal/mol
82 | GTCTCCGAAAGGACTGAC ((((((....)))..))) | 34.4 °C | -14.6 kcal/mol
83 | GGAGAATCGAAAGATTCC (((..(((....)))))) | 38.1 °C | -15.8 kcal/mol
84 | GTAAAGGGAAACCTTTAC (((((((....))))))) | 51.3 °C | -41 kcal/mol
85 | GTCGGGGGAAACTCCGAC (((((.(....).))))) | 57.6 °C | -44.7 kcal/mol
86 | GATTCACGAAAGTGGATC (((.(((....))).))) | 52.5 °C | -39.1 kcal/mol
87 | CGGAGCGGAAACGCCCCG (((.(((....))).))) | 55.8 °C | -30.8 kcal/mol
88 | GTGTAACGAAAGTTGCAC (((.(((....))).))) | 53.6 °C | -33 kcal/mol
89 | GGCAATCGAAAGATGCC (((.(((....)))))) | 56.5 °C | -40.3 kcal/mol
90 | GTCCGGTCGAAAGACGAC (((..(((....)))))) | 38.5 °C | -12.6 kcal/mol
91 | GGACCGGGAAACCGGTTC (.(((((....))))).) | 59 °C | -22.3 kcal/mol
92 | GTGTACGAAAGTAGACAC ((((((....)))..))) | 40.8 °C | -22.7 kcal/mol
